Assay results as given in ChEMBL document CHEMBL4706709, “Withanolides from dietary tomatillo suppress HT1080 cancer cell growth by targeting mutant IDH1” (Bioorg Med Chem, 2021).
The source made the active and inactive calls. The rule behind the calls is not given here.

Columns and labels:
[1] = molecular target: T1, Isocitrate dehydrogenase [NADP] cytoplasmic (Homo sapiens, UniProt O75874, R132H); test: Inhibition of C-terminal His6-tagged IDH1 R132H mutant (unknown origin) expressed in Escherichia coli BL21 (DE) using alpha-ketoglutarate as substrate preincubated for 10 mins followed by substrate addition and measured at 1 min interval for 20 mins in presence of NADPH
Summary of the method: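 His-tagged IDH1 R132H at 2 μM in 50 mM HEPES pH 7.5 with 4 mM MgCl2 and 100 μM NADPH. Compound preincubated with enzyme 10 min, then reaction started with 2 mM α-KG. NADPH consumption read at 340 nm every 1 min for 20 min. IC50 from mean of three independent assays.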

[2] = molecular target: Isocitrate dehydrogenase [NADP] cytoplasmic (Homo sapiens, UniProt O75874); test: Inhibition of wild-type IDH1 (unknown origin) in presence of sodium(D)-isocitrate and NADP+
Summary of the method: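 Wild-type IDH1 purified at 43 nM in 50 mM HEPES pH 7.5 with 50 μM sodium D-isocitrate, 4 mM MgCl2 and 1 mM NADP+. NADPH production monitored at 340 nm. IC50 from mean of three independent assays.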

[3] = molecular target: T1, Isocitrate dehydrogenase [NADP] cytoplasmic; test: Binding affinity to C-terminal His6-tagged IDH1 R132H mutant (unknown origin) expressed in Escherichia coli BL21 (DE) measured after 20 mins by Red-NHS fluorescence dye-based microscale thermophoresis analysis
Summary of the method: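 IDH1 R132H fluorescently labelled (RED kit) and used at 20 nM in 20 mM HEPES pH 7.5 with 0.05% Tween-20. Mixed 1:1 with a ligand dilution series, 20 min at room temperature. Loaded in standard capillaries, 10 min at 25 °C. Thermophoresis read at 20% laser and 100% LED power, Kd fitted from the curve.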

HT-1080 [4] = test: Antiproliferative activity against human HT-1080 cells assessed as reduction in cell proliferation measured after 48 hrs by CCK8 assay; format: functional, cell-based; details: HT-1080, 48 h
Summary of the method: (§1)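 HT1080 cells (IDH1 R132C) in high-glucose DMEM with 10% FBS, 37 °C, 5% CO2. Adherent cells exposed to compound in fresh medium for 48 h, DMSO kept below 0.5%. Viability by CCK8, absorbance at 450 nm. Three repeats.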

HT-1080 [5] = test: Antiproliferative activity against human HT-1080 cells assessed as reduction in number of EdU-positive cells measured after 24 hrs by EdU and DAPI staining based fluorescence microscopic analysis; format: functional, cell-based; details: dose 3.25-6.5 µM
Summary of the method: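 Log-phase HT1080 cells treated 24 h with 3.25 or 6.5 μM compound or DMSO. Then 50 μM EdU in serum-free DMEM for 2 h. Fixed in 4% paraformaldehyde, quenched with glycine, permeabilised with 0.5% Triton X-100. Apollo dye reaction for 30 min, DAPI nuclear counterstain, fluorescence microscopy. Three repeats.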

HT-1080 [6] = test: Induction of apoptosis in human HT-1080 cells assessed as nuclear fragmentation at 3.25 to 6.5 uM measured after 48 hrs by Hoechst 33258 and DAPI staining based fluorescence microscopic analysis; format: functional, cell-based; details: dose 3.25-6.5 µM
Summary of the method: (§2)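 HT1080 cells exposed 48 h to 3.25 or 6.5 μM compound. Blocked 2 h, then stained 30 min with Hoechst 33258. Nuclear morphology viewed by fluorescence microscopy (×200).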

HT-1080 [7] = test: Induction of apoptosis in human HT-1080 cells assessed as appearance of densely stained nucleus at 3.25 to 6.5 uM measured after 48 hrs by Hoechst 33258 and DAPI staining based fluorescence microscopic analysis; format: functional, cell-based; details: dose 3.25-6.5 µM; summary of the method: as §2
HT-1080 [8] = test: Induction of apoptosis in human HT-1080 cells assessed as viable cells at 6.5 uM measured after 48 hrs by Annexin V-FITC/propidium iodide staining based flow cytometry (reference value: 66.6%); format: functional; details: read-out: Activity
HT-1080 [9] = test: Induction of apoptosis in human HT-1080 cells assessed as early apoptotic cells at 6.5 uM measured after 48 hrs by Annexin V-FITC/propidium iodide staining based flow cytometry (reference value: 0%); format: functional
HT-1080 [10] = test: Induction of apoptosis in human HT-1080 cells assessed as late apoptotic cells at 6.5 uM measured after 48 hrs by Annexin V-FITC/propidium iodide staining based flow cytometry (reference value: 3.2%); format: functional
HT-1080 [11] = test: Induction of apoptosis in human HT-1080 cells assessed as necrotic cells at 6.5 uM measured after 48 hrs by Annexin V-FITC/propidium iodide staining based flow cytometry (reference value: 30.2%); format: functional
[12] = system: Isocitrate dehydrogenase [NADP] cytoplasmic (Homo sapiens), O75874 [R132H]; test: Inhibition of IDH1 […] assessed as reduction in R-2-HG concentration measured after 48 hrs by LC-MS/MS analysis; format: cell-based; details: dose 0.94-30 µM
Summary of the method: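 HT1080 cells treated 48 h with 0.94–30 μM compound or DMSO. Medium diluted in methanol and centrifuged. R-2-HG in the supernatant quantified by LC-MS/MS (ESI, MRM) on a C18 column, gradient of methanol against 10 mM ammonium acetate pH 7.4. Peak area normalised to internal standard, IC50 from the dose–response curve.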

[13] = system: Isocitrate dehydrogenase [NADP] cytoplasmic (Homo sapiens), O75874 [R132H]; test: Inhibition of IDH1 […] assessed as down regulation of H3K9me3 expression at 3.25 to 6.5 uM measured after 48 hrs by Western blot analysis; format: cell-based; details: dose 3.25-6.5 µM
Summary of the method: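 HT1080 cells in 6-well plates treated 48 h. Lysed in RIPA, protein measured by BCA. Run on 12% SDS-PAGE, blotted to PVDF, blocked in 5% milk 1 h. Probed with H3K9me3 primary antibody, β-actin also available, then HRP secondary.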

[14] = system: Isocitrate dehydrogenase [NADP] cytoplasmic (Homo sapiens), O75874 [R132H]; test: Inhibition of IDH1 […] assessed as down regulation of H3K9me3 expression at 6.5 uM measured after 48 hrs by DAPI staining based immunofluorescence microscopic analysis; format: cell-based
Summary of the method: (§3)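 HT1080 cells on slides exposed 48 h to 3.25 or 6.5 μM compound. Fixed in 4% paraformaldehyde 15 min, permeabilised with 0.1% Triton X-100 for 5 min at 4 °C, blocked 2 h in 5% BSA. Primary antibody (H3K9me3, HIF-1α or p53, 1:100) overnight at 4 °C. Fluorescent secondary (1:500) 1 h in the dark, DAPI counterstain, imaged.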

[15] = system: Isocitrate dehydrogenase [NADP] cytoplasmic (Homo sapiens), O75874 [R132H]; test: Inhibition of IDH1 […] assessed as reduction in HIF-1alpha accumulation at 3.25 to 6.5 uM measured after 48 hrs by DAPI staining based immunofluorescence microscopic analysis; format: cell-based; details: dose 3.25-6.5 µM; summary of the method: as §3
[16] = system: Isocitrate dehydrogenase [NADP] cytoplasmic (Homo sapiens), O75874 [R132H]; test: Inhibition of IDH1 […] assessed as increase in p53 expression at 3.25 to 6.5 uM measured after 48 hrs by DAPI staining based immunofluorescence microscopic analysis; format: cell-based; details: dose 3.25-6.5 µM; summary of the method: as §3
HT-1080 [17] = test: Antiproliferative activity against human HT-1080 cells transfected with shIDH1 R132C assessed as reduction in cell proliferation at 1.25 to 10 uM measured after 48 hrs by CCK8 assay; format: functional, cell-based; details: dose 1.25-10 µM; summary of the method: as §1

Isocitrate dehydrogenase [NADP] cytoplasmic (Homo sapiens), O75874 [R132H], sequence (O75874 whole entry R132H): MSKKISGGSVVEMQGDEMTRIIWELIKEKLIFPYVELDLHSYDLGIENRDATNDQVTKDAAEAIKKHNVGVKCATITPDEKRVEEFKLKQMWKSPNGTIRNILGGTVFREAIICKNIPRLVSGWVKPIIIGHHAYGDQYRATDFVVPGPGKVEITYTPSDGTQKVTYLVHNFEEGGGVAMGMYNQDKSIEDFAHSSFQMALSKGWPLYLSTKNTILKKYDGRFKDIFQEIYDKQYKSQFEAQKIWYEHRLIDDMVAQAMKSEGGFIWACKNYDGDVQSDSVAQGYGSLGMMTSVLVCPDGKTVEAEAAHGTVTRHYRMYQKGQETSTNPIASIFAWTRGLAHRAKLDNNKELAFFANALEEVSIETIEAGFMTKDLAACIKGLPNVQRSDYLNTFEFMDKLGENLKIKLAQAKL
T1 sequence (O75874 2-414 R132H limits assumed): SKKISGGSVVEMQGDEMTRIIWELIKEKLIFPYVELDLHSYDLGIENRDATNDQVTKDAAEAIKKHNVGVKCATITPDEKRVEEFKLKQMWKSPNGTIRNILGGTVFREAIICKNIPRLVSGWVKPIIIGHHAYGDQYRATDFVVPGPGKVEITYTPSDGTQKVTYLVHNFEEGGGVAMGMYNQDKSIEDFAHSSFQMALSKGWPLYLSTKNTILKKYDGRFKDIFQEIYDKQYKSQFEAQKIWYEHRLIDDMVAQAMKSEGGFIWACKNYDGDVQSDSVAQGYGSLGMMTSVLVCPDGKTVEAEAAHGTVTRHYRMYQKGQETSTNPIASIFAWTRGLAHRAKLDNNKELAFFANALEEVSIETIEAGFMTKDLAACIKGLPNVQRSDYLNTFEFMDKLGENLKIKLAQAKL
Isocitrate dehydrogenase [NADP] cytoplasmic (Homo sapiens, UniProt O75874), sequence (O75874 whole entry): as the sequence (O75874 whole entry R132H) above, with H132R counted along it

Structure (SMILES)	IC50 [1] [µM]	IC50 [2] [µM]	Kd [3] [µM]	IC50 (HT-1080 [4]) [µM]	Activity (HT-1080 [5])	Activity (HT-1080 [6])	Activity (HT-1080 [7])	viability at 6.5 µM (HT-1080 [8]) [%]	Activity (HT-1080 [9]) [%]	Activity (HT-1080 [10]) [%]	Activity (HT-1080 [11]) [%]	inhibition [12]	inhibition [13]	inhibition [14]	inhibition [15]	inhibition [16]	Activity (HT-1080 [17])
C[C@@]12C[C@H]3OC(=O)[C@@H]1CO[C@]14O[C@@]5([C@H]2C1=O)[C@@]3(C)OC(=O)[C@@]5(O)CC[C@H]1[C@H]4C[C@H]2O[C@]23CC=CC(=O)[C@]13C	0.63	> 200	15.3	2.41	Dose-dependent effect	Active	Active	19.9	55	23.9	1.1	Dose-dependent effect	Active	Active	Active	Active	Active
C[C@]12C(=O)C=CCC1=CC[C@@H]1[C@@H]2CC[C@]2(O)C(=O)O[C@@]3(C)[C@H]4C[C@]5(C)[C@@H](CO[C@@]16O[C@@]32[C@H]5C6=O)C(=O)O4 [PHYSALIN B]	1.26	> 200	45.3														
